Reference: PMC3099476 (Toxicology and applied pharmacology, 2011)

What was measured:
B6C3F1 male mice [1] = assay: Serum ALT in APAP toxicity; assay type: in vivo, mouse
[2] = tested on: APAP protein adducts in liver; assay: Hepatic APAP protein adducts; assay type: in vivo, mouse
HIF-1α = settings: B6C3F1 male mice with APAP toxicity; 1 h; ref James et al., 2006; cited from earlier work
B6C3F1 male mice [3] = assay: Liver histology necrosis score; assay type: in vivo, mouse; settings: score 0 absent to 4 severe
Procedure, shortened: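 Six-week male B6C3F1 mice, fasted overnight, dosed at 0800 with the analgesic hepatotoxicant IP, then immediately the test compound (MPT inhibitor, 50 or 10 mg/kg IP) or vehicle. Hepatotoxicant was 200 mg/kg IP in the 10 mg/kg arm. Saline controls included; 3–6 mice per group. Killed at 4 h. Liver H&E sections scored blind by three reviewers, 0 (absent) to 4 (severe); mean ± SE.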

[4] = APAP 200 mg/kg IP followed by pimonidazole 60 mg/kg IP vs APAP/vehicle, 1 h

SMILES	ALT vs saline (B6C3F1 male mice [1]; APAP 200 mg/kg IP followed by CYC 10 mg/kg IP or vehicle, 4 h)	Serum ALT, time course (B6C3F1 male mice [1]; APAP 200 mg/kg IP, at 2, 4, 8, 24 and 48 h, vs saline)	Serum ALT levels (B6C3F1 male mice [1]; APAP 15, 30, 100, or 200 mg/kg IP, sacrificed at 1 h, vs saline)	Serum ALT vs saline (B6C3F1 male mice [1]; APAP followed by CYC 50 mg/kg IP or vehicle, 4 h)	Hepatic APAP protein adducts vs saline ([2]; APAP followed by CYC 50 mg/kg IP or vehicle, 1, 2, and 4 h)	Hepatic protein adducts vs saline ([2]; APAP/veh or APAP/CYC 10 mg/kg, 1 h)	APAP protein adducts ([2]; APAP/veh or APAP/CYC 10 mg/kg, 4 h (data not shown))	Hepatic APAP protein adduct levels ([2]; separate experiment, APAP/veh or APAP/CYC 10 mg/kg, 1 h)	HIF-1α induction (HIF-1α)	Necrosis Scores at 4 hours, Mean (B6C3F1 male mice [3]; Table 1A, CYC 50 mg/kg experiment)	Necrosis Scores at 4 hours, Mean (B6C3F1 male mice [3]; Table 1B, CYC 10 mg/kg experiment)	Serum ALT (B6C3F1 male mice [1]; [4])	Hepatic APAP protein adducts [2, 4]	Effect of pimonidazole on APAP metabolism ([2]; pimonidazole 60 mg/kg IP after APAP 200 mg/kg IP, 1 h)
CC(=O)Nc1ccc(O)cc1 [APAP, N-acetyl-p-aminophenol]	significantly increased	significantly increased above saline	No significant changes	significantly increased	increased	increased above saline	comparable	elevated	induction of HIF-1α	3	2			
O=[N+]([O-])c1nccn1CC(O)CN1CCCCC1 (centres unmarked) [pimonidazole]												comparable	comparable	no inhibitory affect on APAP metabolism
